Laboratory results: PubChem BioAssay AID504382 (The Scripps Research Institute Molecular Screening Center, 2011)
In all, about 2,500 compounds went through this assay and about 460 (18%) were called active. Only a sample is shown. Values without a mark were called inactive.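 Rule for the calls: active = mean activation above a cutoff of low control average plus 3 SD from the earlier screen (cut at about 12% in these data); inactive = the rest.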

Assay: IANBD-channel fluorescence artefacts in buffer – biochemical, artefact control for cardiac RTF calcium sensitizer project, confirmation (AID 504382)
Settings: IANBD fluorescence interference counterscreen, EC20 Ca2+, at 7.2 µM, stronger effect = higher value, scaled: EC20 calcium 0, EC100 calcium 100
Procedure, shortened: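 Medium: MOPS/KCl/MgCl2/EGTA/NTA/DTT buffer, pH 7.2 | Reagent: EC20 calcium, 0.472 mM | Compound dosing: 7.2 µM single dose | Times: 15 min compound exposure at 25 °C | Signal: Fluorescence, 480/540 nm | Measure: Interference relative to controls | Repeats: Triplicate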

Structure (SMILES) | fluorescence artifact activation
COc1ccc(C(=O)c2ccsc2N)cc1 | 3.39%
COc1ccc(Cl)cc1NC(=O)CN(C)C(=O)COc1ccccc1F | 0.35%
Cc1sc(NC(=O)CSc2nnc(C(C)C)n2C)c(C#N)c1C | 21.9% (active)
CC(C)CCNC(=O)c1ccc2c(SCC(=O)O)c3c(nc2c1)CCC3 | 12.9% (active)
Cc1cc(C=C2C(=O)CCCC2=O)c(C)n1-c1ccccc1 | 0.05%
O=C(NCC(=O)N(Cc1cccs1)C(C(=O)NC1CCCCC1)c1ccncc1)c1ccco1 (stereo not given) | 0.04%
CCOc1c2ccc(C(=O)NCCc3cccs3)cc2nn1CC | 0.58%
CCOC(=O)c1c(=O)n(O)c2ccc(OC)cc2[n+]1[O-] | 0.13%
Cc1oc(-c2cc3c(cc2Cl)OCO3)nc1CN1CCCC(C(=O)N2CCOCC2)C1 (stereo not given) | 190% (active)
Cc1ccc(Cn2c(O)c(N=NC(=S)Nc3ccccc3F)c3cc(S(=O)(=O)N4CCOCC4)ccc32)cc1 | 5.72%
CCNC(=S)NNC(=O)CCn1cc(C)cn1 | -0.01%
Cc1ccc(/C=C2/NC(=O)N(Cc3ccccc3F)C2=O)s1 | 0.1%
COC(=O)c1[nH]c2ccc(C)cc2c1NC(=O)C(C)N1CCN(C2CCCCC2)CC1 (stereo not given) | 0.08%
Cc1cccc(CSc2ccc(-c3ccco3)nn2)c1 | 0.5%
O=C(Nc1ccc(C(=O)N2CCOCC2)cc1)Nc1cccc(Cl)c1 | 8.09%
Cc1cc(C)n(CC(O)COc2ccccc2)n1 (stereo not given) | 0.59%
Cc1c(O)c(=O)c2ccccc2n1C | 2.22%
CC(OC(=O)c1c2c(nc3ccccc13)/C(=C\c1ccc3c(c1)OCO3)CCC2)C(=O)Nc1ccc(S(N)(=O)=O)cc1 (stereo not given) | 0.03%
CS/C(=N\S(=O)(=O)c1cccs1)Nc1cccc(Cl)c1C | 16.4% (active)
CC1(C)CC(=O)C(C=Nc2ccc(C(=O)c3ccccc3)cc2N=CC2=C(O)CC(C)(C)CC2=O)=C(O)C1 | 0.03%
COc1ccc(-c2nn(-c3ccccc3)cc2/C=N/NC(N)=S)cc1OC | 8.19%
N#C/C(=C\C=C\c1ccccc1)c1nc(-c2ccc3c(c2)OCO3)cs1 | 0.13%
Cc1cc(=O)c2c([nH]1)c(C)cc1[nH]c(C)c(C)c12 | 0.09%
NS(=O)(=O)c1ccc(N2N=C(c3ccccc3)CC2c2ccccc2)cc1 (stereo not given) | 15.1% (active)

Structure (SMILES) | fluorescence artifact activation
COc1cccc2c1C(=O)c1c(O)c3c(c(O)c1C2=O)CC(O)(C(=O)CO)CC3OC1CC(N(C)C)C(O)C(C)O1 (stereo not given) | 40.5% (active)
Cc1cc(C)n2nc(SCC(=O)N(C)Cc3ccccc3)nc2n1 | -0.05%
CN(C)C(=O)CN1C(=O)C2CCCCN2C(=O)c2ccccc21 (stereo not given) | 0.04%
Cc1ccc(N=Cc2sc(O)c3ccccc23)cc1 | 0%
C=CCn1c(COc2cccc(C)c2)nnc1SCn1nnc2ccccc2c1=O | 0.03%
Cc1ccc(NS(=O)(=O)c2ccc(C(=O)N3CCN(c4ncccn4)CC3)cc2)cc1 | 0.15%
Cc1nc([N+](=O)[O-])c(Br)n1CC(=O)c1ccc2ccccc2c1 | 0.15%
Cc1nn(C)c(NC(=O)c2ccccc2Cl)c1Cl | 18.7% (active)
CCCn1c(=O)c(C(=O)NNC(=O)c2ccccc2[N+](=O)[O-])c(O)c2ccccc21 | 5.02%
COC(=O)CCc1c(C)c(C(=O)c2cc(F)c(F)c(F)c2F)c2ccccn12 | -0.04%
Cc1ccc(NC(=O)/C(C#N)=C/c2ccc(C)s2)c(C)c1 | 0.06%
O=C(c1cnc2ccccc2n1)N1CCN(c2ccc(C(F)(F)F)cn2)CC1 | 5.21%
CCOc1ccc(C(=O)NCC(=O)Nc2ncccc2C)cc1OCC | 1.27%
N#CCCN(C(=O)c1ccco1)c1ccccc1 | 1610% (active)
CCCN(CCC)CC(O)Cn1cc(/C=C/C(=O)c2cccs2)c2ccccc21 (stereo not given) | 0.1%
O=C(Cn1cc(/C=N/NC(=O)c2cccc3ccccc23)c2ccccc21)Nc1ccc(F)cc1 | 19.7% (active)
CCN1/C(=C\c2ccc3cc(C)ccc3[n+]2CC)Sc2cc(C)c(C)cc21 | 0.1%
COc1ccc(-c2cc3ncc(-c4ccccc4)c(N)n3n2)cc1 | 1.7%
NC(N)=NCc1cccc(I)c1 | 0.57%
CCC1Oc2ccc(C)cc2N(CC(=O)NCc2cccs2)C1=O (stereo not given) | -0.08%
O=C(Oc1ccc2c(c1)O/C(=C\c1ccncc1)C2=O)c1ccccc1 | 33% (active)
NC(=O)[C@@H]1CCCNc2c(I)cc([N+](=O)[O-])cc2C(=O)N[C@@H](CCC(=O)O)C(=O)N[C@@H](CO)C(=O)N1 | 0%
Cc1cc(C(=O)NNC(=S)Nc2ccccc2C)cs1 | 1.65%
Cc1cc(Cn2nc(C(=O)NCC3CC3)cc2-c2ccccc2)on1 | 0.04%

Structure (SMILES) | fluorescence artifact activation
O=C1c2ccccc2C(=O)N1CC1=NCCc2ccccc21 | 0.03%
O=C(/C=C/c1ccccc1)N/C(=C/c1ccccc1)C(=O)NCCCO | 0.08%
CSC1=NSC2=NC(=O)/C(=C/c3coc4ccccc4c3=O)C(=N)N12 | 0.27%
CCN(CC)c1ccc(/C=C(\C#N)C(=O)c2ccc(Br)cc2)cc1 | -0.11%
CCOc1ccc(C(=O)NCC(=O)N2CCC3CCCCC3C2)cc1OCC (stereo not given) | 59.4% (active)
Nc1cccc2c1C(=O)N(c1ccccc1)C2=O | 1.26%
C/C(=N/NC(=O)c1cc(C)[nH]n1)c1ccco1 | 0.79%
CC(C)(C)c1cc[n+](-c2[nH]c(=O)sc2/C=N/NC([S-])=Nc2ccccc2)cc1 | 1.92%
Cc1ccc2c(c1)[C@H]1[C@H](CO2)[C@H](c2ccccc2)[C@]2(C)C(=O)N(Cc3ccc(F)cc3)CC(=O)N12 | 0.19%
Cc1cccc(CN2C(=O)N/C(=C/c3ccc(C)s3)C2=O)c1 | 0.03%
O=S(=O)([N-]c1nc2ccccc2nc1-[n+]1ccc(-c2ccncc2)cc1)c1ccccc1 | 0.08%
CCN(CC)c1ccc(C=C2SC(=S)NC2=O)cc1 | 19.1% (active)
Cc1c(N=C2N=C(NC(=O)Nc3ccc(Cl)cc3)c3ccccc32)c(=O)n(-c2ccccc2)n1C | 20.3% (active)
O=C(C1=NN(c2ccccc2)C2C(=O)N(c3cccc(Cl)c3)C(=O)C12)c1ccccc1 (stereo not given) | 9.7%
Cc1ccc(NC(=O)CSc2nnc(-c3cccnc3)s2)cc1 | 258% (active)
O=[N+]([O-])c1cc(-c2nc(-c3ccncc3)no2)ccc1Cl | -0.06%
N=c1oc2c3c4c(cc2cc1C(=O)Nc1ccccc1)CCCN4CCC3 | 4.85%
Cc1occc1C(=O)Nc1cccc([N+](=O)[O-])c1 | 11.4%
O=C(NCCCN1CCOCC1)C(=O)NCc1ccco1 | 0.11%
COc1ccc(-n2c(C)cc(/C=C3\SC(=S)N(Cc4ccco4)C3=O)c2C)cc1 | 91.9% (active)
Cn1cccc1/C=C1\SC(=S)N(CC(=O)O)C1=O | 3.44%
COc1ccccc1N1C(=O)C2C(C(=O)c3ccccc3)=NN(c3ccccc3)C2C1=O (stereo not given) | 1.87%
CC(C)CN1CCN(Cc2cccn2-c2ccc(Cl)cn2)CC1CCO (stereo not given) | 26.8% (active)
Clc1ccc(-n2cc(-c3ccc(Br)cc3)[n+]3c2CCCCC3)cc1 | -0.05%

Structure (SMILES) | fluorescence artifact activation
CCOc1cccc2c1OC1(C)CC2NC(=O)N1c1cccc(C(=O)NCc2ccccn2)c1 (stereo not given) | 0.6%
Cc1noc(C)c1S(=O)(=O)N(C)C[C@H]1Oc2ccc(NC(=O)CCC(F)(F)F)cc2C(=O)N([C@H](C)CO)C[C@@H]1C | 0.08%
COC(=O)c1ccc(CS(=O)(=O)c2ccc(F)cc2)o1 | 0.08%
CS(=O)(=O)N(CC(=O)O)Cc1cccc(CN(CC(=O)O)S(C)(=O)=O)c1 | 0.86%
CCOc1ccccc1C(=O)NN1C(=O)CCC1=O | 3.75%
Cc1cc(C)n(NC(=S)NC2CCCCC2)c(=O)c1C#N | -0.01%
CCCN(CCC)c1nc2c(C)cccn2c(=O)c1/C=C1/SC(=S)N(Cc2ccco2)C1=O | 0.05%
CC(C)(CO)NCC#Cc1ccccc1 | -0.01%
OCCc1c[nH]c2ccccc12 | 0.07%
CC(C)(Cc1cccc(CC(C)(C)C(=O)O)c1)C(=O)O | 0.07%
O=C(O)c1ccc(-n2c(/C=C/c3cccc([N+](=O)[O-])c3)nc3ccccc3c2=O)cc1 | 0.47%
O=C(CSc1nnc(-c2ccco2)o1)NC1CCCCC1 | -0.05%
CN(C(=O)C1CCC1C(=O)O)c1nc(-c2ccc(Cl)s2)cs1 (stereo not given) | 21.3% (active)
CC(C)CSC1=NSC2=NC(=O)/C(=C\c3coc4ccccc4c3=O)C(=N)N12 | 12.7% (active)
C[C@H](O)C(=O)C1=Nc2c(nc(N)[nH]c2=O)NC1 | 0.04%
O=c1c2ccccc2nc2n1CCCN2 | 2.97%
OCCN1CCN(CC(O)COc2ccc(C34CC5CC(CC(C5)C3)C4)cc2)CC1 (stereo not given) | 32.1% (active)
CC1(C)C2CCC(C2)C1(C)N=C1OC(CCl)CS1 (stereo not given) | 1.52%
Cc1ccc[n+](-c2nc3ccccc3nc2[N-]S(=O)(=O)c2ccccc2)c1 | 17.5% (active)
Cc1ccc(NC(=O)CO/N=C/c2ccc(N(C)C)cc2)cc1 | 0.03%
O=C(c1ccc(COc2ccccc2Br)o1)N1N=C(C(F)F)CC1(O)C(F)F (stereo not given) | 8.57%
O=C(CSc1n[nH]c(-c2cccs2)n1)N1CCOCC1 | -0.05%
CCN1CC=C2C(C#N)=C(N)C(C#N)(C#N)[C@H](c3cccc(OC)c3OC)[C@H]2C1 | 0.43%
